Measured values collected from several papers.
Protocols differ between the studies behind these lines.
HTR2C: 5-hydroxytryptamine receptor 2C (HTR2C, Homo sapiens, UniProt P28335)

| Structure (SMILES) | target | observed | mode | method | tested at | measurement | result |
| --- | --- | --- | --- | --- | --- | --- | --- |
| COc1cc2c3c(c1OC)-c1c(cccc1OC)CC3N(C)CC2 (racemic) | HTR2C | ligand displacement | – | radioligand | 10 µM | inhibition | 51% |
| COc1cc(C(F)(F)F)c(OC)cc1C1CCCNC1 (centres unmarked) | HTR2C | G protein activation | agonist | BRET | – | Emax | 85% |
| CN1CCC[C@H]1c1cccnc1 | Neuronal acetylcholine receptor; alpha3/beta4 (Rattus norvegicus, UniProt P04757+P12392) | ligand displacement | – | radioligand | 50 µM | inhibition | 65.5% |
| [2H]c1c([2H])c([C@]2([2H])CCCN2C(=O)C(C)(C)Oc2ccc3cn[nH]c3c2)c([2H])c([2H])c1C([2H])([2H])[2H] | BMP-2-inducible protein kinase (BMP2K, Homo sapiens, UniProt Q9NSY1) | binding | – | competition with immobilised ligand | 1 µM | remaining binding | 77% |
| CC(C)CC(=O)OC[C@H]1O[C@@](C#N)(c2ccc3c(N)ncnn23)[C@H](O)[C@@H]1O | HTR2C | cell-free assay | – | – | 20 µM | inhibition | 10% |
| Nc1ncnc2c1ncn2[C@@H]1O[C@H](C[C@@H](N)CC[C@H](N)C(=O)O)[C@@H](O)[C@H]1O | mRNA cap guanine-N(7) methyltransferase (RNMT, Homo sapiens, UniProt O43148) | enzyme activity | inhibitor | – | 50 µM | inhibition | 85.3% |
| c1cncc([C@@H]2CCCN2)c1 | HTR2C | ligand displacement | – | – | 50 µM | inhibition | -12.7% |
| CCOC(=O)Cc1c2c3c(cc(OC)c(OC)c3c3cc(OC)c(OC)cc13)CCN2C | 5-hydroxytryptamine receptor 2B (HTR2B, Homo sapiens, UniProt P41595) | ligand displacement | – | radioligand | 10 µM | inhibition | 43% |
